Test results as given in ChEMBL document CHEMBL4513216, “Probing the Open Global Health Chemical Diversity Library for Multistage-Active Starting Points for Next-Generation Antimalarials” (ACS Infect Dis, 2020).

Experiment: Toxicity liver stage against HepG2, at 10uM
Type: cell-based
Set-up: test concentration 10 uM, cell line HepG2-A16-CD81EGFP
Details: human, HepG2-A16-CD81EGFP cells; read-out: INHIBITION
In short: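 Uninfected HepG2-A16-CD81EGFP cells, 3 × 10^3 per well, 1536-well, plated on prespotted compound at 10 μM final, parasite-free screening media added to match infected plates; puromycin 10 μM positive, DMSO 0.5% negative; run in parallel with 48 h PbLuc assay at 37 °C, 5% CO2; viability by CellTiter-Glo luminescence, normalized to controls.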

Structure (SMILES)	cytotoxicity at 10 µM [%]
Cc1ncsc1CN1CC[C@H]2OCC[C@@]2(C(=O)N2CCOCC2)C1	6.91
COc1ccc(C(=O)N(C)Cc2ncc(C)c(OC)c2C)c(OC)c1	-4.28
COc1cccc2c1OCC(C(=O)N1CCN(C3CCCC3)C(=O)C1)C2 (stereo not given)	-4.9
O=C(C1CCC1)N1CCC2(CC1)OCCO2	4.93
NCc1cn(-c2ccccc2C(=O)NCc2cccc(Cl)c2)cn1	4.14
CN(C)CC(=O)Nc1ccc(C(=O)N(C)CCc2cn[nH]c2)cc1	2.2
Cc1nccn1-c1ccc(C(C)NCc2cc[nH]n2)cc1 (stereo not given)	5.33
COc1cccc(CNC(=O)CCOc2ccccc2C)c1	-1.2
CC(C)NC(=O)C1CCN(c2nc3nc[nH]c(=O)c3s2)CC1	-3.79
Cc1ncc2c(n1)CN(Cc1nnc(Cc3ccccc3)o1)CC2	1.13
Cc1ccc(S(=O)(=O)N2CCC3(CC(C(=O)NC4CCC4)=NO3)C2)cc1 (stereo not given)	-1.77
CCCS(=O)(=O)N1CCC2(CC1)CC(=O)N(CCCc1ccccc1)C2	8.35
O=C(NCCCN1CCOCC1)c1nc(-c2ccc3cc[nH]c3c2)no1	-0.663
Cc1ccc(Oc2ncccc2CNS(=O)(=O)N2CCOCC2)cn1	9.83
O=S1(=O)NC2(CCCN(Cc3ccc(Cl)cc3)C2)COc2ccccc21 (stereo not given)	15.2
CC(C)c1cc(C(=O)N2CCC3(CCc4ccccc4C(=O)N3)C2)no1 (stereo not given)	6.83
Cc1occc1C(=O)N1CCC(C(O)c2ccc(Cl)cc2)CC1 (stereo not given)	-0.342
COCCC(=O)N1CC[C@H]2C(=O)N(c3ccsc3)CCO[C@H]2C1	10.4
COc1cccc(OC)c1C(=O)N1C[C@@H](CN(C)C)[C@@H](CO)C1	-4.51
Cc1nnc(Nc2cccc(C3CCN(Cc4ncc[nH]4)CC3)n2)s1	-24
Cc1cnn(CC2CCCCN2CCCS(=O)(=O)N(C)C)c1 (stereo not given)	-5.1
CC(C)c1nnc(NC(=O)NCc2ccc(CO)c(F)c2)s1	6.54

Structure (SMILES)	cytotoxicity at 10 µM [%]
COc1ccccc1-n1nc(-c2ccco2)n(CC(=O)NC(C)C)c1=O	2.57
CCCN1CCN(C(=O)c2cc[nH]n2)[C@H]2CS(=O)(=O)C[C@H]21	2.29
Cc1ccccc1N1CCCN(C(=O)CCc2ccncc2)CC1	-9.88
Cc1cnn(CC2CCCN2C(=O)CCc2c(C)noc2C)c1 (stereo not given)	-5.81
CC(C(=O)NCC(C)(C)c1ccc(Br)cc1)n1cncn1 (stereo not given)	1.73
COC(=O)CCC(=O)N1CCc2[nH]nc(-c3ccc(F)c(F)c3)c2C1	0.604
O=C(C1CCC2(CCN(c3nncs3)CC2)CO1)N1CCCC1 (stereo not given)	9.46
Cc1noc(C)c1C(=O)NCCN1CCOCC1	-10.9
Cc1ccc(N2CCCC(NCc3ccsc3)C2)nn1 (stereo not given)	-7.42
CC(C)Cc1cc(C(=O)O)nc2[nH]c(=O)[nH]c(=O)c12	-0.508
Cn1cnnc1C1CCCN(C(=O)COCc2ccccc2)C1 (stereo not given)	-18.1
CCc1nc2n(n1)CC(NCC(=O)Nc1cc(C)nn1C)CC2 (stereo not given)	-10.7
Cc1ccc(CN2CCCC3(COCCN(Cc4c[nH]nn4)C3)C2)o1 (stereo not given)	-5.47
CCN1CCOC(CNCc2csc(C)n2)C1 (stereo not given)	-5.13
CN1CCCC2(C1)CN(C(=O)C1CCCCC1)CCO2 (stereo not given)	0.994
Nc1cccc(-c2cccc3ccnn23)n1	-5.74
CN(C)C(=O)CN1C[C@H]2CC[C@@H](C1)N(Cc1c(F)cccc1Cl)C2	5.48
COc1ccc(CN(C(=O)C2CCCOC2)c2ccncc2)cc1 (stereo not given)	6.35
COCC(=O)N1CCCC2(CCN(c3cncnc3)C2=O)C1 (stereo not given)	-72.5
Cc1ccc(O)c(CNCC2CCCN2c2cccnn2)n1 (stereo not given)	-7.92
CC(C)NC(=O)c1ccc2c(c1)C1(CCN(C)CC1)C(=O)N2	-0.201
CS(=O)(=O)N[C@@H]1CCN(Cc2ccncc2)[C@H]1Cc1cccnc1	-79.7

Structure (SMILES)	cytotoxicity at 10 µM [%]
O=C(NCc1nnc2n1CCC2)c1cn(-c2ccccc2Br)nn1	3.37
Cc1cnn(C2CCCN(C(=O)c3ccc(NC4CC4)nc3)C2)c1 (stereo not given)	-19.6
CC(C)c1nn(C)c(N2CCOCC2)c1CNCC(=O)N(C)C	-4.3
c1cnc(N2CCc3onc(CN4CCCC4)c3C2)cn1	-3.09
Cc1cc(-c2nn3c(C4CCC4)nnc3s2)on1	-5.65
CN(C)C(=O)[C@H]1C[C@H]2CN(C(=O)NCC3CCCCC3)C[C@@H]1O2	-0.572
Cc1nc(CN2CCc3ncnc(-c4ccc(F)cc4)c3CC2)cs1	4.89
COc1cc(CC(O)CC#N)c(OC)c2c1OCO2 (stereo not given)	-6.32
CC(C)c1nc(C2CCCN2C(=O)CCn2cncn2)no1 (stereo not given)	-2.38
Cc1nc(C)n(CC2CCCCN2CC(=O)Nc2nncs2)n1 (stereo not given)	4.62
Cc1nc(CN2CCCN(Cc3nccn3C(C)C)CC2)no1	-1.91
CC(C)c1noc(CCCC(=O)N2CCN(Cc3ccsc3)CC2)n1	-5.19
CC(c1ccco1)N(C(=O)COc1ccc(C#N)cc1)C1CC1 (stereo not given)	-6.6
COc1c(C(=O)N2CCC(COCc3ccccc3)C2)c(C)nn1C (stereo not given)	7.39
NC(=O)NC(=O)CCN1C(=O)CC(Cc2ccc(F)cc2)C1=O (stereo not given)	-0.327
COc1c(C2CCCN2C(=O)c2cc(Cl)c[nH]2)c(C)nn1C (stereo not given)	4.6
COc1cccc(-c2nc(CNCCCn3cccn3)cs2)c1	-19.7
CN(CCc1cnn(C)c1)C(=O)C1COc2ccccc2C1 (stereo not given)	1.33
Cn1ncc2c(N3CC(N4CCCCC4)C3)nc(C3CCCC3)nc21	-5.07
Cc1noc(C)c1CC(=O)N1CCCN(Cc2cscn2)CC1	2.45
CNC(=O)NC(=O)C(NCc1ccccc1)c1ccccc1 (stereo not given)	-52.9
Cc1ccc(-c2[nH][nH]c(=O)c2CCN)cc1	6.03

Structure (SMILES)	cytotoxicity at 10 µM [%]
CC(C)c1nc(CN(C)C2CCN(CCn3cc(C#N)cn3)C2)no1 (stereo not given)	-6.29
c1cncc(OCCCNC2COc3ccccc3C2)c1 (stereo not given)	-7.84
CC(C)C[C@@H]1N[C@H](C(=O)NC(C)C)Cc2c[nH]c3cccc1c23	7.37
CS(=O)(=O)NCC1CCCN(C(=O)COCC2CC2)C1 (stereo not given)	4.28
CNC(=O)[C@H]1C[C@@H]2CN(S(=O)(=O)c3ccccc3)C[C@@H]2N1C	-5.27
COc1cc(CN(C)C(=O)NCc2nccs2)ccc1SC	-7.66
CCCc1nc(C)c(C(=O)NS(=O)(=O)c2cccnc2)s1	-5.8
Cc1ccnc(NC(=O)c2ccc(C)o2)c1	-4.33
CC(C#N)CSc1ccccc1NCC(=O)NCc1ccccc1 (stereo not given)	-7.89
CCOC(=O)N1CCC(NC(=O)c2cccc(C3CCCNC3)c2)CC1 (stereo not given)	1.34
Cc1oc(-c2nc(C#N)c(N(C)C)o2)cc1S(=O)(=O)N1CCCC1	-8.87
O=C(C1CCOCC1)N1CCc2ncc(CN3CCCCC3)n2CC1	-78.4
O=C(NCCNc1ncccn1)C1CCN(c2ncccn2)CC1	-7.67
CC(=O)NC1CCCc2c1[nH]c1ccc(F)cc21 (stereo not given)	-4.41
COc1cccc(Cc2nnc(SC3CCOC3=O)o2)c1 (stereo not given)	12.9
Cc1ccc(CN2CCn3c(CNC(=O)c4cccn4C)cnc3C2)s1	1.82
CC(NC(=O)Nc1cccnc1N1CCOCC1)c1ccncc1 (stereo not given)	5.28
CCNc1cc2c(nn1)CCN(C(=O)c1cc(C)n(C3CC3)c1C)C2	-0.282
Cc1nccn1CCN(C)C(=O)c1cn(CC2CCCCC2)nn1	-1.84
CN1CCN(c2cc(Sc3cccs3)nc(N)n2)CC1CCO (stereo not given)	1.31
CC(C)c1nc(C2CCCN2CC(=O)N2CCc3ccccc32)no1 (stereo not given)	-5.84
Cn1cnnc1CCNC(=O)c1ccccc1OC1CCC1	-2.94

Structure (SMILES)	cytotoxicity at 10 µM [%]
CC(C)CCN1CC2(CCCN(C(=O)c3cscn3)C2)CCC1=O (stereo not given)	-13.9
N#Cc1ccnc(N2CCN(CC(O)c3cc(F)ccc3F)CC2)c1 (stereo not given)	1.31
Cc1ccc(CN(Cc2cccnc2)C2CC(C)(C)NC(C)(C)C2)s1	4.94
CN1CCCN(c2cnn(Cc3ccc(C(C)(C)C)cc3)c(=O)c2)CC1	11.1
O=C(CCCC1CCCC1)NS(=O)(=O)CC1CC1	-5.62
Cc1cccc(C(C(=O)NC(C)(C)CN2CCOCC2)N(C)C)c1 (stereo not given)	-2.21
COc1cccc2c1CCN(C(=O)NCc1nnc3ccccn13)C2	0.67
N#Cc1ccc(C(=O)NCC2(N3CCOCC3)CCCC2)nc1	8.96
Cc1cccn2cc(C(=O)N3CCCN(CC4CC4)C(C(C)C)C3)nc12 (stereo not given)	1.46
Cc1cc(CN2CC[C@@H]3O[C@@H](c4nnc(C)o4)C[C@H]3C2)no1	-103
COc1ccccc1OCC(=O)N1CCC[C@]2(C[C@@H](OC)CO2)C1	1.04
CN1CCN(C2CCN(Cc3noc(C(C)(C)C)n3)CC2)C1=O	17.1
c1cnn(CC2CCCN2Cc2noc(C3CC3)n2)c1 (stereo not given)	1.46
CCN1CC2(CCC1=O)CCN(C(=O)C(O)c1cccc(Cl)c1)CC2 (stereo not given)	0.636
Cn1nc(Br)c2c(NCCN)ncnc21	20.2
CC(C)n1c(C2CCCN(Cc3ccnn3C)C2)nc2ccccc21 (stereo not given)	-0.0273
CCNC(=O)N1CCN(c2nc3ccccc3n2C)CC1	0.739
Cc1[nH]c2c(C)ccc(C)c2c1CC(=O)NCCCNc1cccnc1	0.0773
COCCNC(=O)[C@H]1CC[C@@H]2[C@@H](CCN2c2ncc(F)cn2)O1	-2.25
CCC(C(=O)N1CCN(S(=O)(=O)N2CCCC2)CC1)n1cccn1 (stereo not given)	-8.56
CS(=O)(=O)c1ccc(NC(=O)N2CCc3sccc3C2)cn1	85.1
COc1ccc(-n2cc3[nH]c(=O)n(Cc4cccc(F)c4)n3c2=O)cc1	14.8
